Assays:
RNA A [1] = assay: Thiazole orange fluorescent intercalator displacement; type: binding; conditions: read-out: Dissociation constants (FID); apparent KD from IC50, competitive model; 50 mM Bis-Tris·HCl pH 7.0, 100 mM NaCl, 10 mM MgCl2, 50 nM thiazole orange, 100 nM RNA A, 25 °C; average of three independent measurements ± SD
RNA C = assay: Thiazole orange fluorescence enhancement on RNA binding; conditions: thiazole orange 2.6 µM, RNA 2 µM
Method in brief: (§1)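 Fold rise in thiazole orange fluorescence, with the dye at 2.6 µM and each RNA at 2 µM. RNA A is an in vitro selected aptamer stem-loop, used as supplied. RNA B (human pre-miRNA 23b sequence) and control stem-loop RNA C were 2'-ACE-deprotected (100 mM acetic acid, TEMED to pH 3.8, 60 °C, 30 min), phenol/chloroform-extracted, ethanol-precipitated and kept in water at −20 °C.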

RNA B = assay: as above; parameters: species or system human; conditions: thiazole orange 2.6 µM, RNA 2 µM
Method in brief: as §1

RNA A [2] = assay: Thiazole orange fluorescence enhancement on RNA binding

| SMILES | Kd (RNA A [1]) [µM] | Fold enhancement of thiazole orange fluorescence by control RNA C (RNA C) [fold] | Fold enhancement of thiazole orange fluorescence by RNA B (RNA B) [fold] | Fold stimulation of thiazole orange fluorescence by RNA A (RNA A [2]; thiazole orange 50 nM, RNA A 100 nM) [fold] | Fold enhancement of thiazole orange fluorescence by RNA A (RNA A [2]; thiazole orange 2.6 µM, RNA 2 µM) [fold] |
| --- | --- | --- | --- | --- | --- |
| NC[C@H]1O[C@H](O[C@H]2[C@H](O)[C@@H](O[C@H]3O[C@H](CO)[C@@H](O)[C@H](N)[C@H]3O)[C@H](N)C[C@@H]2N)[C@H](O)[C@@H](O)[C@@H]1O [compound 8, kanamycin] | > 100 | – | – | – | – |
| NC[C@@H]1O[C@H](O[C@H]2[C@@H](O)[C@H](O[C@H]3[C@@H](O)[C@H](N)C[C@H](N)[C@H]3O[C@H]3O[C@H](CN)[C@@H](O)[C@H](O)[C@H]3N)O[C@@H]2CO)[C@H](N)[C@@H](O)[C@@H]1O [compound 7, neomycin] | > 60 | – | – | – | – |
| CN1C(=Cc2cc[n+](C)c3ccccc23)Sc2ccccc21 [thiazole orange] | – | 96 | 977 | ~20 | 2308 |

From publication PMC2585546 (Bioorganic & medicinal chemistry, 2008)
